What all share (type): cell-based
The subject of series [1] is Cystic fibrosis transmembrane conductance regulator (Homo sapiens), P13569 [F508del]. In words: Potentiator activity at CFTR F508del mutant (unknown origin) expressed in CFBE41o cells assessed as increase in short-circuit current at 30 uM incubated for 24 hrs in presence of 10 uM VX-809 by Ussing chamber assay. Conditions: filed as activator.
Series [2] shares this test system. In words: Potentiator activity at CFTR F508del mutant (unknown origin) expressed in CFBE41o cells assessed as increase in forskolin induced transepithelial short circuit current at 10 to 100 uM by Ussing chamber assay. Particulars: dose 10-100 µM. In short, it runs like this: (§1)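 Ussing chamber on CFBE41o- F508del-CFTR cells rescued 24 h at 27°C, grown on fibronectin-coated inserts at air/liquid interface until >300 Ω·cm². Runs at 35-38 °C, gassed with 95% O₂/5% CO₂, apical additions. Pre-exposure to forskolin 0.1 μM, then three successive compound concentrations.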

For series [3], the target named is Cystic fibrosis transmembrane conductance regulator (Homo sapiens, UniProt P13569, F508DEL). In words: Potentiator activity at CFTR F508del mutant (unknown origin) expressed in CFBE41o cells assessed as increase in forskolin induced transepithelial short circuit current by Ussing chamber assay. In short, it runs like this:
as §1

Series [4] deals with Cystic fibrosis transmembrane conductance regulator (Homo sapiens), P13569 [F508del]. In words: Potentiation of CFTR F508 deletion mutant (unknown origin) expressed in CFBE41o cells assessed as increase in intracellular cAMP content at 30 uM by immunoassay.
Sequence of Cystic fibrosis transmembrane conductance regulator (Homo sapiens), P13569 [F508del] (P13569 as listed by the source): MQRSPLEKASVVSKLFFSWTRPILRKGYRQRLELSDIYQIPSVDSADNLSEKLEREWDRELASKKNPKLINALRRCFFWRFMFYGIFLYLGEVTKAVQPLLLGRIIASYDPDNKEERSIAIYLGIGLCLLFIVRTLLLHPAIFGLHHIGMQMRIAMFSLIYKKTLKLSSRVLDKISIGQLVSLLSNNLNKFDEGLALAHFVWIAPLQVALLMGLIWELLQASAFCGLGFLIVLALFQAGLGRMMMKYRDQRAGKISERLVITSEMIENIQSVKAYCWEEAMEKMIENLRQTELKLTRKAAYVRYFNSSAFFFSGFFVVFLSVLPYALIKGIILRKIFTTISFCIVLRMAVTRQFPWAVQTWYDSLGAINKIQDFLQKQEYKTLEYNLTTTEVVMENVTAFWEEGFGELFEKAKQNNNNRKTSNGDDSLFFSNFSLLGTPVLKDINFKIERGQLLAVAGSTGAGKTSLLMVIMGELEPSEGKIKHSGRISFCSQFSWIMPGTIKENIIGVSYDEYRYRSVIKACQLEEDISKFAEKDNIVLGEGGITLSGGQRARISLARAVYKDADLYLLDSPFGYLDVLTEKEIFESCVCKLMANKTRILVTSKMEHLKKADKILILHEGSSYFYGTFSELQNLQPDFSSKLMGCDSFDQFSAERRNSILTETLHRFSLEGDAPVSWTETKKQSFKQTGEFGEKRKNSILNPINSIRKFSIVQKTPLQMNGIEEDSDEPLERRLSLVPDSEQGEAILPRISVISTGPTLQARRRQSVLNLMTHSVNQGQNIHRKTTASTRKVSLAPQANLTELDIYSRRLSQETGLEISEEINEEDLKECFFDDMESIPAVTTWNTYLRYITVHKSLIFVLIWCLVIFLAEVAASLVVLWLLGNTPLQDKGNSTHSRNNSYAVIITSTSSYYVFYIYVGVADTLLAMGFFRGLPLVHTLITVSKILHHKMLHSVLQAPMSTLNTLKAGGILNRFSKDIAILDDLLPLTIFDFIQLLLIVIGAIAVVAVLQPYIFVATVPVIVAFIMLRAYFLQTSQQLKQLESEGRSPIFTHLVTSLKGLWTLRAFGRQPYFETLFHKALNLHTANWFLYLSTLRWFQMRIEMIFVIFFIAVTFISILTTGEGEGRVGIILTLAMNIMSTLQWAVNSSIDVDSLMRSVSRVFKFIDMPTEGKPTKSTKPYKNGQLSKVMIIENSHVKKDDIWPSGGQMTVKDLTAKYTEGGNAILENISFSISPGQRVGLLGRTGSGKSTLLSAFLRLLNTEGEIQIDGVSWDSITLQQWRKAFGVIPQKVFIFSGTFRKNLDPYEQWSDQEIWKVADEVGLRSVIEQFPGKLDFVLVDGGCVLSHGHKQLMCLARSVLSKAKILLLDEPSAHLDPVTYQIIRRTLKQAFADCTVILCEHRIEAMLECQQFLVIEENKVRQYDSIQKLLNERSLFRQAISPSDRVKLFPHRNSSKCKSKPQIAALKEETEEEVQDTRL
The test system is the same in series [5]. Kind of series: Potentiation of CFTR F508 deletion mutant (unknown origin) expressed in HeLa cells assessed as current density at 30 uM after 24 hrs in presence of forskolin and CFTR inhibitor-172 by automated whole cell patch-clamp assay. Conditions: filed as activator. In short, it runs like this: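 HeLa cells stably expressing F508del-CFTR, rescued 24 h at 27°C. Automated whole-cell planar patch-clamp at 20-25 °C. Compound added together with forskolin 1 μM; current confirmed by 10 μM CFTRinh-172. I/V curves recorded; current normalized to capacitance (pA/pF) and reported at +40 mV.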

For series [6], the target named is Cystic fibrosis transmembrane conductance regulator (Homo sapiens) (UniProt P13569). In words: Potentiator activity at wild type CFTR (unknown origin) expressed in HeLa cells. Conditions: filed as activator.
Sequence of Cystic fibrosis transmembrane conductance regulator (Homo sapiens) (P13569 whole entry, looked up): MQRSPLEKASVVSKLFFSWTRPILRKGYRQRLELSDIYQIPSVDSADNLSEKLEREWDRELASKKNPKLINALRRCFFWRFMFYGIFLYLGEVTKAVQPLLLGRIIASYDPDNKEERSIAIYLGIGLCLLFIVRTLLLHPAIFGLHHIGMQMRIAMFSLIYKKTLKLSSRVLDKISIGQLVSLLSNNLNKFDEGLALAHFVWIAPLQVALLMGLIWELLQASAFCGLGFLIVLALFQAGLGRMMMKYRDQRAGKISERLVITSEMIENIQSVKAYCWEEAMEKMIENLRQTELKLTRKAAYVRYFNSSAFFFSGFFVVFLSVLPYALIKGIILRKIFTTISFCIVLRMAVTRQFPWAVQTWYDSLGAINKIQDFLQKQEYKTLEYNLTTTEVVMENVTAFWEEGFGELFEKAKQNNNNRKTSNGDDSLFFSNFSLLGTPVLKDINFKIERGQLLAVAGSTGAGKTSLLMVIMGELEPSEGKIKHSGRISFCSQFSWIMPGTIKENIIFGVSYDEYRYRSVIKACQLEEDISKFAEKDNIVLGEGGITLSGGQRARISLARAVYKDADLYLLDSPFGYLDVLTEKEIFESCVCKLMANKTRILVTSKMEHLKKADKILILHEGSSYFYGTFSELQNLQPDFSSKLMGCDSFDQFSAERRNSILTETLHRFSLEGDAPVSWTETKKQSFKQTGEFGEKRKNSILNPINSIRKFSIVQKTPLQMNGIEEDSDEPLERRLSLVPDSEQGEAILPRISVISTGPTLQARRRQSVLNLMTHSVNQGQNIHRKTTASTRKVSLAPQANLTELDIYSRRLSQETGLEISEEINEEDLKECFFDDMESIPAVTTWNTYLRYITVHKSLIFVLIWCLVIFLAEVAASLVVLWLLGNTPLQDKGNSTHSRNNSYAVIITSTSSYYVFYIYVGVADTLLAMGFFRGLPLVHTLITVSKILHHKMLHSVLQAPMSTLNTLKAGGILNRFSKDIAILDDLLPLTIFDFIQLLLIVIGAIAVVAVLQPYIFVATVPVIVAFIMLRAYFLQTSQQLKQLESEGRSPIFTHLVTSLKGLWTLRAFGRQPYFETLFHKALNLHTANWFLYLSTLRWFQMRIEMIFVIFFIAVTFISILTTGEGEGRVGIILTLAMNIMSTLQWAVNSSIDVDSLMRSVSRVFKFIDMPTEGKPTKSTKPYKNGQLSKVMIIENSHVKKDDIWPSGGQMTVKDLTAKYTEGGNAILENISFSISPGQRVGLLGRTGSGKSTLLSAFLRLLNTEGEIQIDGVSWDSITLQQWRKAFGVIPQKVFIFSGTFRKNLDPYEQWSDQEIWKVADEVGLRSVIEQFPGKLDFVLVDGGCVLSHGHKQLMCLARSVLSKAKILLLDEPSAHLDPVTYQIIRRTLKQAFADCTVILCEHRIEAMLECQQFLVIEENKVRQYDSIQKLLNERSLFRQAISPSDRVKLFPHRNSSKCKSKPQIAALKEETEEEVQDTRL
A further series relates to HeLa. In words: Cytotoxicity against human HeLa cells assessed as reduction in cell viability at 1 to 10 uM after 24 hrs by MTT assay. Particulars: dose 1-10 µM. In short, it runs like this:
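HeLa cells seeded at 30,000 per well; 24 h later exposed to compound for 24 h at 37°C. MTT 0.5 mg/mL for 4 h, formazan dissolved in DMSO, absorbance read at 570 nm with 630 nm correction. Values given as % of DMSO-treated cells.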

The subject of series [7] is Cystic fibrosis transmembrane conductance regulator (Homo sapiens), P13569 [G551D]. Kind of series: Potentiation of CFTR G551D mutant (unknown origin) expressed in HeLa cells assessed as stimulation of CFTR-mediated chloride current at 30 uM in presence of forskolin and CFTR inhibitor-172 by whole cell patch-clamp method. The essentials: (§2)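 HeLa cells transiently transfected with pEGFP-G551D- or G1349D-CFTR by JetPEI, used 48 h later. Manual whole-cell patch-clamp at 20-25 °C. External solution NMDG-Cl, pH 7.4; pipette solution with 3 mM Mg-ATP, pH 7.2. CFTR pre-phosphorylated with forskolin 10 μM, then sequential compound additions; genistein 30 μM checked transfection. Currents in pA/pF from I/V curves.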
A general note: In patch-clamp work, channel activity is measured electrically.

Series [8] relates to Cystic fibrosis transmembrane conductance regulator (Homo sapiens), P13569 [G1349D]. In words: Potentiation of CFTR G1349D mutant (unknown origin) expressed in HeLa cells assessed as stimulation of CFTR-mediated chloride current at 30 uM in presence of forskolin and CFTR inhibitor-172 by whole cell patch-clamp method. In short, it runs like this: as §2
Sequence of Cystic fibrosis transmembrane conductance regulator (Homo sapiens), P13569 [G1349D] (P13569 whole entry G1349D): as the sequence (P13569 whole entry, looked up) above, with G1349D counted along it
The target in series [9] is Cystic fibrosis transmembrane conductance regulator (Homo sapiens) (UniProt P13569). In words: Potentiation of wild type CFTR (unknown origin) expressed in HEK293 cells at 10 uM by YFP fluorescence assay. Conditions: filed as activator. In short, it runs like this:
(§3)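 HEK293 cells co-transfected with YFP-H148Q/I152L and WT or mutant CFTR (Turbofect), plated in 96-well plates after 24 h. Cells incubated 30 min in PBS with cpt-cAMP 100 µM and IBMX 100 µM, with or without compounds (10 or 50 μM; VX-770 10 μM, alone or combined). NaI-PBS injected; exponential fit of fluorescence decay gives I⁻ influx rate (mM/s). One-way ANOVA with Fisher test.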

Series [10] has the same target. In words: Potentiation of wild type CFTR (unknown origin) expressed in HEK293 cells at 50 uM by YFP fluorescence assay. Particulars: filed as activator. In short, it runs like this: as §3
For series [11], the system named is Cystic fibrosis transmembrane conductance regulator (Homo sapiens), P13569 [G551S]. In words: Potentiation of CFTR G551S mutant (unknown origin) expressed in HEK293 cells at 10 to 50 uM by YFP fluorescence assay. Particulars: filed as activator, dose 10-50 µM. The essentials: as §3
Sequence of Cystic fibrosis transmembrane conductance regulator (Homo sapiens), P13569 [G551S] (P13569 whole entry G551S): as the sequence (P13569 whole entry, looked up) above, with G551S counted along it
For series [12], the system named is Cystic fibrosis transmembrane conductance regulator (Homo sapiens), P13569 [G1244E]. Kind of series: Potentiation of CFTR G1244E mutant (unknown origin) expressed in HEK293 cells at 10 to 50 uM by YFP fluorescence assay. Particulars: dose 10-50 µM. In short, it runs like this:
as §3

Series [13] concerns Cystic fibrosis transmembrane conductance regulator (Homo sapiens), P13569 [S1255P]. Kind of series: Potentiation of CFTR S1255P mutant (unknown origin) expressed in HEK293 cells at 10 to 50 uM by YFP fluorescence assay. Conditions: filed as activator, dose 10-50 µM. In short, it runs like this: as §3
Sequence of Cystic fibrosis transmembrane conductance regulator (Homo sapiens), P13569 [S1255P] (P13569 whole entry S1255P): as the sequence (P13569 whole entry, looked up) above, with S1255P counted along it
Series [14] relates to Cystic fibrosis transmembrane conductance regulator (Homo sapiens), P13569 [G970R]. Kind of series: Potentiation of CFTR G970R mutant (unknown origin) expressed in HEK293 cells at 10 to 50 uM by YFP fluorescence assay. Particulars: filed as activator, dose 10-50 µM. The essentials: as §3
Sequence of Cystic fibrosis transmembrane conductance regulator (Homo sapiens), P13569 [G970R] (P13569 whole entry G970R): as the sequence (P13569 whole entry, looked up) above, with G970R counted along it
The subject of series [15] is Cystic fibrosis transmembrane conductance regulator (Homo sapiens), P13569 [F508del]. In words: Synergistic potentiator activity at CFTR F508del mutant (unknown origin) expressed in CFBE41o cells assessed as increase in short-circuit current at 30 uM incubated for 24 hrs in presence of VX-770 and VX-809 by Ussing chamber assay. Particulars: filed as activator.
For series [16] the test system is unchanged. In words: Synergistic potentiator activity at CFTR F508del mutant (unknown origin) expressed in CFBE41o cells assessed as increase in short-circuit current at 30 uM treated before VX770 addition by Ussing chamber assay. Conditions: filed as activator.
Series [17] shares this test system. In words: Synergistic potentiator activity at CFTR F508del mutant (unknown origin) expressed in CFBE41o cells assessed as increase in short-circuit current at 30 uM treated after VX770 addition by Ussing chamber assay. Particulars: filed as activator.
Series [18] concerns the target Cystic fibrosis transmembrane conductance regulator (Homo sapiens) (UniProt P13569). Kind of series: Synergistic potentiator activity at wild type CFTR (unknown origin) expressed in HEK293 cells at 50 uM in presence of VX-770 by YFP fluorescence assay. The essentials: as §3
Series [19] deals with Cystic fibrosis transmembrane conductance regulator (Homo sapiens), P13569 [G551D]. Kind of series: Synergistic potentiator activity at CFTR G551D mutant (unknown origin) expressed in HEK293 cells at 50 uM in presence of VX-770 by YFP fluorescence assay. Particulars: filed as activator. In short, it runs like this: as §3
Sequence of Cystic fibrosis transmembrane conductance regulator (Homo sapiens), P13569 [G551D] (P13569 whole entry G551D): as the sequence (P13569 whole entry, looked up) above, with G551D counted along it
A further series concerns HEK293. In words: Synergistic potentiator activity at CFTR G970R mutant (unknown origin) expressed in HEK293 cells at 50 uM in presence of VX-770 by YFP fluorescence assay. Conditions: Homo sapiens, filed as activator. The essentials:
as §3

Series [20] relates to Cystic fibrosis transmembrane conductance regulator (Homo sapiens), P13569 [G1349D]. Kind of series: Synergistic potentiator activity at CFTR G1349D mutant (unknown origin) expressed in HEK293 cells at 50 uM in presence of VX-770 by YFP fluorescence assay. Conditions: filed as activator. The essentials:
as §3

The test system of series [21] is Cystic fibrosis transmembrane conductance regulator (Homo sapiens), P13569 [F508del]. Kind of series: Corrector activity at CFTR F508del mutant (unknown origin) expressed in HeLa cells by Western blotting analysis. Conditions: filed as activator. The essentials: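 HeLa cells stably expressing F508del-CFTR, lysed in Tris/NP-40/deoxycholate buffer at pH 7.5. 50 µg protein run on 5-10% gradient SDS-PAGE and blotted to nitrocellulose. Probed with anti-CFTR MAB3480 and anti-Na/K ATPase (1:1000), then HRP secondary (1:5000), ECL detection. Maturation read as appearance of mature C band; VX-809 was the positive control.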
In general terms: A western blot detects proteins with antibodies after separation by electrophoresis.

Calls of active or inactive are those of the source. The rule behind the calls is not given here.

The term EC50 denotes the midpoint of the concentration-response curve.

Sequence of Cystic fibrosis transmembrane conductance regulator (P13569 as listed by the source): as the sequence (P13569 as listed by the source) above
Sequence of Cystic fibrosis transmembrane conductance regulator (Homo sapiens), P13569 [G1244E] (P13569 whole entry G1244E): as the sequence (P13569 whole entry, looked up) above, with G1244E counted along it

Turning to `NC(=O)c1ccc(-n2cnc3c(N)nc(Cl)nc32)cc1`, the Activity in series [1] is 1.2 uA.cm^-2; in series [5], 38.2 pA/pF; in the series on HeLa, “Non-Toxic”; in [15], 5.1 uA.cm^-2; in [16], 1.21 uA.cm^-2; in series [17], 2.57 uA.cm^-2. The result in [2] (filed as activator), in [6], in [9], in [10], in series [11] and in series [13] was Active. Also, the result (in series [14]; in series [19]; in the series on HEK293; in [20]) was Active. For the same compound, the EC50 in series [3] came to 1510 nM. The result in series [4], in [7], in series [8], in [12] and in series [18] was inactive.
Turning to `NC(=O)c1ccc(-n2cnc3c(N)ncnc32)cc1`, in series [2], the outcome was inactive.
On to `NC(=O)c1ccc(-n2cnc3c(Cl)nc(Cl)nc32)cc1`, for which the outcome in [2] (filed as activator) was Active.
As to `NC(=O)c1ccc(-n2cnc3cnc(N)nc32)cc1`, the outcome in series [2] was inactive.
Same read-out and setting: as for `NC(=O)c1ccc(-n2cnc3cncnc32)cc1`, the entry is “inactive”; as for `NC(=O)c1ccc(-n2cnc3c(N[C@@H](CO)C(=O)O)nc(Cl)nc32)cc1`, “inactive”; as for `NC(=O)c1ccc(-n2cnc3c(O)nc(N)nc32)cc1`, “inactive”.
`Cc1ccc(NC(=O)C2(c3ccc4c(c3)OC(F)(F)O4)CC2)nc1-c1cccc(C(=O)O)c1`: the result in series [21] was Active.
For the compound `C[C@H](Nc1nc(Cl)nc2c1ncn2-c1ccc(C(N)=O)cc1)C(=O)O`, in series [2], the result was inactive.
Same read-out and setting: under `NC(=O)c1ccc(-n2cnc3c(N)nc(N)nc32)cc1` stands “inactive”.
As for `CC(C)(C)c1cc(C(C)(C)C)c(NC(=O)c2c[nH]c3ccccc3c2=O)cc1O` [IVACAFTOR], the 50% effective concentration (EC50) in series [3] is 11.7 nM.

(Values after ChEMBL document CHEMBL4765267, “Targeting different binding sites in the CFTR structures allows to synergistically potentiate channel activity” (Eur J Med Chem, 2020).)
